Measurements taken from ChEMBL document CHEMBL2424523, “2,3,9- and 2,3,11-trisubstituted tetrahydroprotoberberines as D2 dopaminergic ligands” (Eur J Med Chem, 2013).

Assays:
[1] = Cytotoxicity against human neutrophil assessed as cell survival at 0.1 uM after 24 hrs by annexin V-FITC/propidium iodide staining-based flow cytometric analysis
How it was run: (§1)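 Freshly isolated human blood neutrophils (Ficoll-Hypaque, healthy-donor buffy coats) at 2 x 10^6 cells/mL in supplemented RPMI. Cultured 24 h at 37 °C, 5% CO2, with or without compound. Annexin V-FITC/PI flow cytometry on 1 x 10^4 cells. Early apoptotic = annexin V+/PI−, late apoptotic/necrotic = V+/PI+, viable = V−/PI−. Mean ± SEM, n=3.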

[2] = Induction of apoptosis in human neutrophil at 0.1 uM after 24 hrs by annexin V-FITC/propidium iodide staining-based flow cytometric analysis; format: cell-based; how it was run: as §1
[3] = Cytotoxicity against human neutrophil assessed as cell viability at 0.1 uM after 24 hrs by MTT assay; format: cell-based
How it was run: (§2)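 Human peripheral blood neutrophils isolated from healthy-donor buffy coats by Ficoll-Hypaque, plated at 2 x 10^5 cells/mL in RPMI. Concentrations chosen from D2 Ki. Incubated 24 h at 37 °C, 5% CO2. MTT (1 mg/mL solution) added for 60 min, formazan dissolved in DMSO, absorbance read at 570/630 nm. Mean ± SEM, n=3.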

Rattus norvegicus = species on record: Rattus norvegicus; experiment: Selectivity ratio of Ki for dopamine D1 receptor in rat striatal membranes to Ki for dopamine D2 receptor in rat striatal membranes; format: cell membranes; details: Membrane
How it was run: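 Ratio Ki(D1)/Ki(D2) from striatal membrane displacement assays: [3H]SCH 23390 at 0.25 nM (D1) and [3H]raclopride at 0.5 nM (D2), each incubated 1 h at 25 °C, with filtration and scintillation counting. Ki data are from 3-5 experiments.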

D(2) dopamine receptor = D(2) dopamine receptor (Rattus norvegicus, UniProt P61169); experiment: Displacement of [3H]-raclopride from dopamine D2 receptor in rat striatal membranes after 1 hr by liquid scintillation counting analysis; format: cell membranes, Membrane
How it was run: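 200 µg protein incubated 1 h at 25 °C with 0.5 nM [3H]raclopride. Nonspecific binding defined with 50 µM apomorphine. GF/B filtration, scintillation counting. Mean ± SEM of 3-5 experiments.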

D(1A) dopamine receptor = D(1A) dopamine receptor (Rattus norvegicus, UniProt P18901); experiment: Displacement of [3H]-SCH 23390 from dopamine D1 receptor in rat striatal membranes after 1 hr by liquid scintillation counting analysis; format: cell membranes, Membrane
How it was run: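 Striatal membranes washed twice by centrifugation at 20000g in Tris-HCl (50 mM, pH 7.4), then resuspended in Tris with 5 mM MgSO4, 0.5 mM EDTA and 0.02% ascorbate. 100 µg protein incubated 1 h at 25 °C with 0.25 nM [3H]SCH 23390. Nonspecific binding defined with 30 µM SK&F 38393. Filtered on GF/B, scintillation counted. Mean ± SEM of 3-5 experiments.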

[4] = Cytotoxicity against human neutrophil assessed as cell viability at 10 uM after 24 hrs by MTT assay; format: cell-based; how it was run: as §2
[5] = Cytotoxicity against human neutrophil assessed as cell viability at 3 uM after 24 hrs by MTT assay; format: cell-based; how it was run: as §2
[6] = Cytotoxicity against human neutrophil assessed as cell viability at 0.3 uM after 24 hrs by MTT assay; format: cell-based; how it was run: as §2
[7] = Cytotoxicity against human neutrophil assessed as cell viability at 100 uM after 24 hrs by MTT assay; format: cell-based; how it was run: as §2

Sequence of D(1A) dopamine receptor (P18901 whole entry): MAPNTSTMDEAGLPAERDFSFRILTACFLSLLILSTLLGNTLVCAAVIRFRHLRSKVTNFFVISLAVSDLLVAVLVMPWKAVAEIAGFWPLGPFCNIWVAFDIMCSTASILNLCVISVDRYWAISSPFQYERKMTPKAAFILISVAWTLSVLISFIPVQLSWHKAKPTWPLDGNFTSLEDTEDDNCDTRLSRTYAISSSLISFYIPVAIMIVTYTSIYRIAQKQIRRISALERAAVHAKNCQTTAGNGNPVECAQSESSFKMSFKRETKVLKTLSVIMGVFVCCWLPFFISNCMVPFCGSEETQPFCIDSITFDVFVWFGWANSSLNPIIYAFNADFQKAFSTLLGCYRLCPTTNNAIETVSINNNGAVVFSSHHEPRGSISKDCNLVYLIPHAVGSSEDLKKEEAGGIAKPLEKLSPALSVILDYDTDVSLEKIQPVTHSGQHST
Sequence of D(2) dopamine receptor (P61169 whole entry): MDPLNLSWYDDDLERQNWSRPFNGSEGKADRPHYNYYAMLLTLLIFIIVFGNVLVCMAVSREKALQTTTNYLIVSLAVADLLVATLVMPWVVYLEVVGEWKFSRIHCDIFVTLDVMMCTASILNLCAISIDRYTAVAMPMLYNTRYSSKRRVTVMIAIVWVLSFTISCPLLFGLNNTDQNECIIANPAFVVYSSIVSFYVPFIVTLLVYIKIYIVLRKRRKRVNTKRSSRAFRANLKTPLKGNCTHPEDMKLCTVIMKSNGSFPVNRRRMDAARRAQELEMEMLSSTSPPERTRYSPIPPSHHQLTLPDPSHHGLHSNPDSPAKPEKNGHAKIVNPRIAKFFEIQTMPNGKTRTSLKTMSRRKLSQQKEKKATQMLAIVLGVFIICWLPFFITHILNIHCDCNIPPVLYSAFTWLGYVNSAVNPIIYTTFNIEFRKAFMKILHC

Structure (SMILES)	Ratio Ki (Rattus norvegicus)	Ki (D(2) dopamine receptor; read-out: Ki) [nM]	Ki (D(2) dopamine receptor; read-out: pKi (converted)) [nM]	Ki (D(1A) dopamine receptor; read-out: Ki) [nM]	Ki (D(1A) dopamine receptor; read-out: pKi (converted)) [nM]	Activity [1]	Activity [2]	Activity [3]	Activity [4]	Activity [5]	Activity [6]	Activity [7]
Oc1ccc2c(c1)CC1c3cc4c(cc3CCN1C2)OCO4 (configuration not stated)	4.4	7510	6920	33000	32400				Non-toxic			
COc1ccc2c(c1)CC1c3cc(OC)c(OC)cc3CCN1C2 (configuration not stated)	0.5	8540	5130	4310	4170				Non-toxic			
Oc1cc2c(cc1O)C1Cc3cccc(O)c3CN1CC2 (configuration not stated)		93	85.1	3780	3470	Non-toxic	Non-toxic	Non-toxic				
Oc1ccc2c(c1)CC1c3cc(O)c(O)cc3CCN1C2 (configuration not stated)	7.5	396	389	2960	2630					Non-toxic		
COc1ccc2c(c1)CC1c3cc4c(cc3CCN1C2)OCO4 (configuration not stated)	1.8	1330	1150	2370	1700					Non-toxic		
COc1ccc2c(c1)CC1c3cc(OC)c(Cl)cc3CCN1C2 (configuration not stated)	0.9	2050		1810	1740					Non-toxic		

More lines, in order of falling Ki (D(2) dopamine receptor; read-out: Ki), values ahead:

Ratio Ki (Rattus norvegicus)	Ki (D(2) dopamine receptor; read-out: Ki) [nM]	Ki (D(2) dopamine receptor; read-out: pKi (converted)) [nM]	Ki (D(1A) dopamine receptor; read-out: Ki) [nM]	Ki (D(1A) dopamine receptor; read-out: pKi (converted)) [nM]	Structure (SMILES)	Activity [1]	Activity [2]	Activity [3]	Activity [4]	Activity [5]	Activity [6]	Activity [7]
1	40900	41700	40600		COc1ccc2c(c1)CC1c3cc(OCc4ccccc4)c(OCc4ccccc4)cc3CCN1C2 (configuration not stated)							Non-toxic
10	393	363	3930	3630	COc1cc2c(cc1OC)C1Cc3cccc(OC)c3CN1CC2 (configuration not stated)					Non-toxic		
0.6	188		107		Oc1ccc2c(c1)CC1c3cc(O)c(Cl)cc3CCN1C2 (configuration not stated)						Non-toxic	
14.2	78	74.1	1110	955	COc1ccc2c(c1)CC1c3cc(O)c(O)cc3CCN1C2 (configuration not stated)	Non-toxic	Non-toxic	Non-toxic				
10	35	28.2	344	339	Oc1cccc2c1CN1CCc3cc4c(cc3C1C2)OCO4 (configuration not stated)	Non-toxic	Non-toxic	Non-toxic				
